The structures appear in SMILES notation. Activity calls are given as the source filed them. No cut-off for these calls is given here. Bounds are passed on as bounds.

The results in this text go back to ChEMBL document CHEMBL4251738, “A BODIPY-Tagged Phosphono Peptide as Activity-Based Probe for Human Leukocyte Elastase” (ACS Med Chem Lett, 2018).

Assay [1] concerns the target T1, Neutrophil elastase (Homo sapiens) (UniProt P08246).
T1 sequence (whole entry): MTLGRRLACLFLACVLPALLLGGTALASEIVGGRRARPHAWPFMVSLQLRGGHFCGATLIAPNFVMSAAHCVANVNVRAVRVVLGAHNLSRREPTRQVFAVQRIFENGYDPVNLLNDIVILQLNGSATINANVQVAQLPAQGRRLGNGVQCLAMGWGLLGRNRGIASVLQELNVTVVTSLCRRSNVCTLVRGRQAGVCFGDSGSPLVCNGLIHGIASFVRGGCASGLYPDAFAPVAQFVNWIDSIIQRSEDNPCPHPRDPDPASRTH
Briefly: Irreversible inhibition of human leukocyte elastase assessed as ratio of Kinact to Ki using MeO-Suc-Ala-Ala-Pro-Val-pNA as substrate incubated over 60 mins by spectrophotometric method. In short, it runs like this: (§1)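 From substrate-consumption progress curves, kobs values (means of duplicates) were plotted against inhibitor concentration. kinac/Ki was derived by linear regression as kinac/Ki = kobs/[I](1 + [S]/Km) + d, where d is an offset. SEM is from that regression.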

Assay [2] concerns the target T2, Pancreatic elastase (Sus scrofa) (UniProt P08419+P00772). Briefly: Inhibition of porcine pancreatic elastase assessed as ratio of Kinact to Ki using MeO-Suc-Ala-Ala-Pro-Val-pNA as substrate incubated over 60 mins by spectrophotometric method. The format is protein assay. The essentials: as §1
The species entered for assay [3] is Bos taurus. Briefly: Inhibition of bovine chymotrypsin assessed as ratio of Kinact to Ki using Suc-Ala-Ala-Pro-Phe-pNA as substrate incubated over 60 mins by spectrophotometric method. The essentials: as §1
The target of assay [4] is Coagulation factor X (Bos taurus) (UniProt P00743). Briefly: Inhibition of bovine factor 10a assessed as product formation at 1 uM using Boc-Ile-Glu-Gly-Arg-AMC as substrate incubated over 60 mins by fluorimetric method. The essentials:
(§2)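 Single-point test at 1 μM inhibitor, run in duplicate. Product formation was followed over 60 min. More than 90% product formation after 60 min was scored as no inhibition.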

The target in assay [5] is Prothrombin (Homo sapiens) (UniProt P00734). Briefly: Inhibition of human thrombin assessed as product formation at 1 uM using Z-Gly-Gly-Arg-AMC as substrate incubated over 60 mins by fluorimetric method. In short, it runs like this: as §2
Assay [6] is filed under the species Bos taurus. Briefly: Inhibition of bovine trypsin assessed as product formation at 1 uM using Suc-Ala-Ala-Pro-Arg-pNA as substrate incubated over 60 mins by spectrophotometric method. The essentials:
as §2

The target in assay [7] is Cathepsin B (Homo sapiens) (UniProt P07858). Briefly: Inhibition of human cathepsin B assessed as product formation at 1 uM using Z-Arg-Arg-pNA as substrate incubated over 60 mins by spectrophotometric method. In short, it runs like this: as §2
The target of assay [8] is Procathepsin L (Homo sapiens) (UniProt P07711). Briefly: Inhibition of human cathepsin L assessed as product formation at 1 uM using Z-Phe-Arg-pNA as substrate incubated over 60 mins by spectrophotometric method. The essentials:
as §2

Assay [9] addresses T1, Neutrophil elastase (Homo sapiens). Briefly: Irreversible inhibition of human leukocyte elastase at 50 nM using MeO-Suc-Ala-Ala-Pro-Val-pNA as substrate incubated for 30 mins followed by substrate addition.
For assay [10] the target is unchanged. Briefly: Binding affinity to human leukocyte elastase at 2.5 uM after 20 mins by in gel fluorescence detection based SDS-PAGE analysis. The essentials:
(§3)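 Varying amounts of HLE were incubated with 2.5 μM fluorescent probe and then run on SDS-PAGE. Labeled HLE was read by in-gel fluorescence as bands at about 29 kDa. The same gel was then stained with Coomassie.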

For assay [11] the target is unchanged. Briefly: Binding affinity to human leukocyte elastase at 160 ng after 20 mins by in gel fluorescence detection based SDS-PAGE analysis. In short, it runs like this:
as §3

For assay [12] the target is unchanged. Briefly: Binding affinity to human leukocyte elastase at 2.5 uM after 20 mins by Coomassie brilliant blue G-250 staining based assay. In short, it runs like this:
as §3

Assay [13] shares this target. Briefly: Binding affinity to human leukocyte elastase at 2.5 uM incubated for 20 mins followed by HEK cell lysate addition by in gel fluorescence detection based SDS-PAGE analysis. The essentials: (§4)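 HLE (600 ng) was incubated with 2.5 μM probe for 20 min. HEK cell lysate (9 μg) was added either before or after that incubation. Lysate alone and HLE alone were run as reference lanes. Samples went on SDS-PAGE, read by in-gel fluorescence and then by Coomassie staining.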

Assay [14] has the same target. Briefly: Binding affinity to human leukocyte elastase at 2.5 uM incubated for 20 mins post HEK cell lysate addition by in gel fluorescence detection based SDS-PAGE analysis. In short, it runs like this: as §4
Assay [15] has the same target. Briefly: Binding affinity to human leukocyte elastase at 2.5 uM incubated for 20 mins followed by HEK cell lysate addition by Coomassie brilliant blue G-250 staining based assay. In short, it runs like this:
as §4

The target is the same in assay [16]. Briefly: Binding affinity to human leukocyte elastase at 2.5 uM incubated for 20 mins post HEK cell lysate addition by Coomassie brilliant blue G-250 staining based assay. The essentials:
as §4

Assay [17] shares this target. Briefly: Inhibition of human leukocyte elastase at 2.5 uM preincubated with sivelestat for 5 mins followed by compound addition measured after 20 mins in presence of sivelestat by in gel fluorescence detection based SDS-PAGE analysis. In short, it runs like this:
(§5)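 It was then incubated with 2.5 μM probe. Samples were resolved by SDS-PAGE, read by in-gel fluorescence and then by Coomassie staining.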

Assay [18] has the same target. Briefly: Inhibition of human leukocyte elastase at 2.5 uM preincubated with sivelestat for 5 mins followed by compound addition measured after 20 mins in presence of sivelestat by Coomassie brilliant blue G-250 staining based assay. In short, it runs like this:
as §5

The target is the same in assay [19]. Briefly: Irreversible inhibition of human leukocyte elastase assessed as ratio of Kinact to Ki using MeO-Suc-Ala-Ala-Pro-Val-pNA as substrate by spectrophotometric method. The conditions noted are these: TDE = time-dependent effect. The essentials: as §1
The species named for assay [20] is Bos taurus. Briefly: Inhibition of bovine chymotrypsin assessed as product formation at 1 uM using Suc-Ala-Ala-Pro-Phe-pNA as substrate incubated over 60 mins by spectrophotometric method. In short, it runs like this:
as §2

For assay [21], the target named is T1, Neutrophil elastase (Homo sapiens). Briefly: Irreversible inhibition of human leukocyte elastase at 20 nM using MeO-Suc-Ala-Ala-Pro-Val-pNA as substrate incubated for 30 mins followed by substrate addition.
Assay [22] deals with T2, Pancreatic elastase (Sus scrofa). Briefly: Inhibition of porcine pancreatic elastase assessed as product formation at 1 uM using MeO-Suc-Ala-Ala-Pro-Val-pNA as substrate incubated over 60 mins by spectrophotometric method. The format is protein assay. The essentials: as §2

Coagulation factor X (Bos taurus), sequence (P00743 41-180 limits assumed): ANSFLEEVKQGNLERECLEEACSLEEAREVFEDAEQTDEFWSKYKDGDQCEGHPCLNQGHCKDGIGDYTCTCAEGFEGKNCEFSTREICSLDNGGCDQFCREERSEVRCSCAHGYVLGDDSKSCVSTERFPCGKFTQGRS
Coagulation factor X (Bos taurus), sequence (P00743 234-492 limits assumed): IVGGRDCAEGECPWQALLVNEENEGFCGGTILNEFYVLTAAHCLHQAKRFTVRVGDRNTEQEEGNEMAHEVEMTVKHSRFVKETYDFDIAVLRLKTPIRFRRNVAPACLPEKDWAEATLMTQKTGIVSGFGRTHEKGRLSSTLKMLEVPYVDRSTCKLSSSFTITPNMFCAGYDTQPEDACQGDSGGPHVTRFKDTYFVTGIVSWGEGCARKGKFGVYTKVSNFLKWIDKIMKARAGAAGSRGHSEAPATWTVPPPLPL
Procathepsin L (Homo sapiens), sequence (P07711 114-333 limits assumed): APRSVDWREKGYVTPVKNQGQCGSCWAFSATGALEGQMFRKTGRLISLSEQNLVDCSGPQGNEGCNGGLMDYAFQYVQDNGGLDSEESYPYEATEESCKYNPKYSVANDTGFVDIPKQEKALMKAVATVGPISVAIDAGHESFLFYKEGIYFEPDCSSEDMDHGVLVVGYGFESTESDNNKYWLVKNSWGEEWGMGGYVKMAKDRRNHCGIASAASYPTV

With `CSc1ccc(OP(=O)(Oc2ccc(SC)cc2)[C@@H](NC(=O)[C@@H]2CCCN2C(=O)[C@@H](NC(=O)Cn2cc(-c3ccc(C4=C5C(C)=CC(C)=[N+]5[B-](F)(F)n5c(C)cc(C)c54)cc3)nn2)C(C)C)C(C)C)cc1`, the Ratio in assay [1] came to 88400 M⁻¹ s⁻¹; in assay [2], 1440 M⁻¹ s⁻¹; in assay [3], 565 M⁻¹ s⁻¹. For the same compound, the inhibition in assay [4], in [5], in [6], in [7] and in assay [8] was more than 90% each time. Further, the inhibition (usually how much of the control response was suppressed) in assay [9] was “Active”. The result in [10], in assay [11], in [12], in [13], in assay [14] and in [15] was Active. Besides, in assay [16], the outcome was Active. Besides, the inhibition entry in assay [17] and in assay [18] was “inactive” each time.

Take `CSc1ccc(OP(=O)(Oc2ccc(SC)cc2)[C@@H](NC(=O)[C@@H]2CCCN2C(=O)[C@@H](NC(=O)OC(C)(C)C)C(C)C)C(C)C)cc1`: the inhibition entry in assay [19] was “Tde”; in [4], more than 90%; in assay [5], more than 90%; in [6], more than 90%; in assay [7] it was more than 90%; in assay [8] it was more than 90%. Moreover, the inhibition in assay [20] is more than 90%. Also, the Ratio in [1] is 399000 M⁻¹ s⁻¹; in assay [2], 7990 M⁻¹ s⁻¹. The inhibition entry in assay [21] was “Active”.

With `CC(C)(C)C(=O)Oc1ccc(S(=O)(=O)Nc2ccccc2C(=O)NCC(=O)O)cc1`, the inhibition result in [1] was “Dose-dependent effect”.

Regarding `CSc1ccc(OP(=O)(Oc2ccc(SC)cc2)[C@H](NC(=O)[C@@H]2CCCN2C(=O)[C@@H](NC(=O)OC(C)(C)C)C(C)C)C(C)C)cc1`, the inhibition entry was “Tde” in [19]; more than 90% in assay [4]; more than 90% in [5]; more than 90% in [6]; more than 90% in [7]; more than 90% in assay [8]. Besides, the inhibition in assay [22] and in assay [20] was more than 90% throughout. In addition, the Ratio in assay [1] was 1000 M⁻¹ s⁻¹.
